Experimental data published in ChEMBL document CHEMBL1629517, “Molecular properties prediction, synthesis and antimicrobial activity of some newer oxadiazole derivatives” (2010).
≈ marks a conversion by molar mass, not a printed value.

Key:
Pseudomonas aeruginosa [1] = assay: Antibacterial activity against Pseudomonas aeruginosa ATCC 27853 after 24 hrs by broth dilution technique; assay type: functional; details: ATCC 27853, 24 h
Summary of the method: (§1)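 MIC by broth dilution: nutrient broth containing logarithmic two-fold serial dilutions of compound was inoculated with about 5 × 10⁵ c.f.u. of actively dividing bacteria.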

Escherichia coli [2] = assay: Antibacterial activity against Escherichia coli ATCC 25922 after 24 hrs by broth dilution technique; assay type: functional; details: ATCC 25922, 24 h; summary of the method: as §1
Staphylococcus aureus [3] = assay: Antibacterial activity against Staphylococcus aureus ATCC 25923 at 200 ug/ml after 24 hrs by disc-diffusion method; assay type: functional; details: ATCC 25923, 24 h, read-out: IZ
Bacillus subtilis [4] = assay: Antibacterial activity against Bacillus subtilis ATCC 6633 at 100 ug/ml after 24 hrs by disc-diffusion method; assay type: functional; details: ATCC 6633, 24 h, read-out: IZ
Pseudomonas aeruginosa [5] = assay: Antibacterial activity against Pseudomonas aeruginosa ATCC 27853 at 100 ug/ml after 24 hrs by disc-diffusion method; assay type: functional; details: ATCC 27853, 24 h, read-out: IZ
Escherichia coli [6] = assay: Antibacterial activity against Escherichia coli ATCC 25922 at 200 ug/ml after 24 hrs by disc-diffusion method; assay type: functional; details: ATCC 25922, 24 h, read-out: IZ
Bacillus subtilis [7] = assay: Antibacterial activity against Bacillus subtilis ATCC 6633 after 18 to 24 hrs; assay type: functional
Escherichia coli [8] = assay: Antibacterial activity against Escherichia coli ATCC 25922 after 18 to 24 hrs; assay type: functional
Staphylococcus aureus [9] = assay: Antibacterial activity against Staphylococcus aureus ATCC 25923 at 100 ug/ml after 24 hrs by disc-diffusion method; assay type: functional; details: ATCC 25923, 24 h, read-out: IZ
Bacillus subtilis [10] = assay: Antibacterial activity against Bacillus subtilis ATCC 6633 at 200 ug/ml after 24 hrs by disc-diffusion method; assay type: functional; details: ATCC 6633, 24 h, read-out: IZ
Staphylococcus aureus [11] = assay: Antibacterial activity against Staphylococcus aureus ATCC 25923 after 18 to 24 hrs; assay type: functional
Pseudomonas aeruginosa [12] = assay: Antibacterial activity against Pseudomonas aeruginosa ATCC 27853 at 200 ug/ml after 24 hrs by disc-diffusion method; assay type: functional; details: ATCC 27853, 24 h, read-out: IZ
Bacillus subtilis [13] = assay: Antibacterial activity against Bacillus subtilis ATCC 6633 after 24 hrs by broth dilution technique; assay type: functional; details: ATCC 6633, 24 h; summary of the method: as §1
Staphylococcus aureus [14] = assay: Antibacterial activity against Staphylococcus aureus ATCC 25923 after 24 hrs by broth dilution technique; assay type: functional; details: ATCC 25923, 24 h; summary of the method: as §1
Pseudomonas aeruginosa [15] = assay: Antibacterial activity against Pseudomonas aeruginosa ATCC 27853 after 18 to 24 hrs; assay type: functional
Escherichia coli [16] = assay: Antibacterial activity against Escherichia coli ATCC 25922 at 100 ug/ml after 24 hrs by disc-diffusion method; assay type: functional; details: ATCC 25922, 24 h, read-out: IZ
Aspergillus niger [17] = assay: Antifungal activity against Aspergillus niger at 200 ug/ml after 48 hrs by agar diffusion method; assay type: functional; details: read-out: IZ
Summary of the method: (§2)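 Agar well diffusion on Sabouraud agar (peptone 1 g, D-glucose 4 g, agar 2 g per 100 ml water, pH 5.7). Plates were lawned with a saline suspension of spores, excess was decanted, and plates were dried 1 h at 37 °C. Compounds in DMSO went into punched wells, and inhibition zones were measured against controls, with voriconazole as standard.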

Aspergillus niger [18] = assay: Antifungal activity against Aspergillus niger at 100 ug/ml after 3 to 4 days by agar diffusion method; details: read-out: IZ
Candida albicans [19] = assay: Antifungal activity against Candida albicans after 48 hrs; assay type: functional
Candida albicans [20] = assay: Antifungal activity against Candida albicans at 100 ug/ml after 48 hrs by agar diffusion method; assay type: functional; details: read-out: IZ; summary of the method: as §2
Aspergillus niger [21] = assay: Antifungal activity against Aspergillus niger after 48 hrs; assay type: functional
Candida albicans [22] = assay: Antifungal activity against Candida albicans at 200 ug/ml after 48 hrs by agar diffusion method; assay type: functional; details: read-out: IZ; summary of the method: as §2

SMILES	MIC (Pseudomonas aeruginosa [1]) [µg/mL]	MIC (Escherichia coli [2]) [µg/mL]	zone of inhibition at 200 µg/mL (Staphylococcus aureus [3]) [mm]	zone of inhibition at 100 µg/mL (Bacillus subtilis [4]) [mm]	zone of inhibition at 100 µg/mL (Pseudomonas aeruginosa [5]) [mm]	zone of inhibition at 200 µg/mL (Escherichia coli [6]) [mm]	MBC (Bacillus subtilis [7]) [µg/mL]	MBC (Escherichia coli [8]) [µg/mL]	zone of inhibition at 100 µg/mL (Staphylococcus aureus [9]) [mm]	zone of inhibition at 200 µg/mL (Bacillus subtilis [10]) [mm]	MBC (Staphylococcus aureus [11]) [µg/mL]	zone of inhibition at 200 µg/mL (Pseudomonas aeruginosa [12]) [mm]	MIC (Bacillus subtilis [13]) [µg/mL]	MIC (Staphylococcus aureus [14]) [µg/mL]	MBC (Pseudomonas aeruginosa [15]) [µg/mL]	zone of inhibition at 100 µg/mL (Escherichia coli [16]) [mm]	zone of inhibition at 200 µg/mL (Aspergillus niger [17]) [mm]	zone of inhibition at 100 µg/mL (Aspergillus niger [18]) [mm]	zone of inhibition at 100 µg/mL (Candida albicans [20]) [mm]	zone of inhibition at 200 µg/mL (Candida albicans [22]) [mm]	other results
O=C(O)c1cn(C2CC2)c2cc(N3CCNCC3)c(F)cc2c1=O [CIPROFLOXACIN]	6 (≈ 18.1 µM)	6 (≈ 18.1 µM)	24	21	32	27	12.5 (≈ 37.7 µM)	12.5 (≈ 37.7 µM)	23	22	12.5 (≈ 37.7 µM)	33	6 (≈ 18.1 µM)	6 (≈ 18.1 µM)	12.5 (≈ 37.7 µM)	–	–	–	–	–	–
COc1cc(/C=C/C(=O)c2ccccc2)ccc1OCc1nnc(-c2ccc(Cl)cc2)o1	25 (≈ 55.9 µM)	12.5 (≈ 28 µM)	14	9	19	18	12.5 (≈ 28 µM)	25 (≈ 55.9 µM)	12	11	25 (≈ 55.9 µM)	22	6 (≈ 13.4 µM)	12.5 (≈ 28 µM)	50 (≈ 112 µM)	16	20	18	12	15	MFC (Candida albicans [19]): 50 µg/mL (≈ 112 µM); MIC (Candida albicans [19]): 25 µg/mL (≈ 55.9 µM); MFC (Aspergillus niger [21]): 25 µg/mL (≈ 55.9 µM); MIC (Aspergillus niger [21]): 12.5 µg/mL (≈ 28 µM)
COc1cc(/C=C/C(=O)c2ccccc2)ccc1OCc1nnc(-c2ccccc2O)o1	6 (≈ 14 µM)	6 (≈ 14 µM)	19	15	25	22	12.5 (≈ 29.2 µM)	12.5 (≈ 29.2 µM)	17	16	12.5 (≈ 29.2 µM)	27	6 (≈ 14 µM)	6 (≈ 14 µM)	12.5 (≈ 29.2 µM)	20	25	22	18	20	MFC (Candida albicans [19]): 12.5 µg/mL (≈ 29.2 µM); MIC (Candida albicans [19]): 6 µg/mL (≈ 14 µM); MFC (Aspergillus niger [21]): 12.5 µg/mL (≈ 29.2 µM); MIC (Aspergillus niger [21]): 6 µg/mL (≈ 14 µM)
COc1ccc(C(=O)/C=C/c2ccc(OCc3nnc(-c4ccccc4O)o3)c(OC)c2)cc1	12.5 (≈ 27.3 µM)	6 (≈ 13.1 µM)	23	18	30	26	12.5 (≈ 27.3 µM)	12.5 (≈ 27.3 µM)	21	20	6 (≈ 13.1 µM)	32	6 (≈ 13.1 µM)	6 (≈ 13.1 µM)	25 (≈ 54.5 µM)	25	26	25	19	21	MFC (Candida albicans [19]): 12.5 µg/mL (≈ 27.3 µM); MIC (Candida albicans [19]): 6 µg/mL (≈ 13.1 µM); MFC (Aspergillus niger [21]): 12.5 µg/mL (≈ 27.3 µM); MIC (Aspergillus niger [21]): 6 µg/mL (≈ 13.1 µM)
COc1cc(/C=C/C(=O)c2ccc(O)cc2)ccc1OCc1nnc(-c2ccc([N+](=O)[O-])cc2)o1	12.5 (≈ 26.4 µM)	50 (≈ 106 µM)	13	10	21	17	50 (≈ 106 µM)	100 (≈ 211 µM)	12	11	50 (≈ 106 µM)	23	12.5 (≈ 26.4 µM)	25 (≈ 52.8 µM)	100 (≈ 211 µM)	15	19	17	13	15	MFC (Aspergillus niger [21]): 100 µg/mL (≈ 211 µM); MIC (Aspergillus niger [21]): 25 µg/mL (≈ 52.8 µM)
COc1cc(/C=C/C(=O)c2ccc(O)cc2)ccc1OCc1nnc(-c2ccc(Cl)cc2)o1	25 (≈ 54 µM)	25 (≈ 54 µM)	15	11	22	18	25 (≈ 54 µM)	50 (≈ 108 µM)	13	13	100 (≈ 216 µM)	23	12.5 (≈ 27 µM)	25 (≈ 54 µM)	100 (≈ 216 µM)	16	21	18	14	17	MFC (Candida albicans [19]): 25 µg/mL (≈ 54 µM); MIC (Candida albicans [19]): 12.5 µg/mL (≈ 27 µM)
COc1cc(/C=C/C(=O)c2ccccc2)ccc1OCc1nnc(-c2ccc(C)cc2)o1	12.5 (≈ 29.3 µM)	6 (≈ 14.1 µM)	16	12	23	21	12.5 (≈ 29.3 µM)	25 (≈ 58.6 µM)	15	14	25 (≈ 58.6 µM)	25	6 (≈ 14.1 µM)	6 (≈ 14.1 µM)	50 (≈ 117 µM)	19	22	20	15	16	MFC (Candida albicans [19]): 25 µg/mL (≈ 58.6 µM); MIC (Candida albicans [19]): 12.5 µg/mL (≈ 29.3 µM)
C[C@@H](c1ncncc1F)[C@](O)(Cn1cncn1)c1ccc(F)cc1F [VORICONAZOLE]	–	–	–	–	–	–	–	–	–	–	–	–	–	–	–	–	30	28	24	26	MFC (Candida albicans [19]): 12.5 µg/mL (≈ 35.8 µM); MIC (Candida albicans [19]): 6 µg/mL (≈ 17.2 µM); MFC (Aspergillus niger [21]): 12.5 µg/mL (≈ 35.8 µM); MIC (Aspergillus niger [21]): 6 µg/mL (≈ 17.2 µM)
COc1cc(/C=C/C(=O)c2ccc(O)cc2)ccc1OCc1nnc(-c2ccc(C)cc2)o1	25 (≈ 56.5 µM)	12.5 (≈ 28.3 µM)	17	12	23	20	25 (≈ 56.5 µM)	25 (≈ 56.5 µM)	15	14	50 (≈ 113 µM)	25	12.5 (≈ 28.3 µM)	25 (≈ 56.5 µM)	100 (≈ 226 µM)	19	23	20	15	17	MFC (Candida albicans [19]): 100 µg/mL (≈ 226 µM); MIC (Candida albicans [19]): 25 µg/mL (≈ 56.5 µM)
COc1ccc(C(=O)/C=C/c2ccc(OCc3nnc(-c4ccc(Cl)cc4)o3)c(OC)c2)cc1	12.5 (≈ 26.2 µM)	12.5 (≈ 26.2 µM)	15	12	22	19	50 (≈ 105 µM)	100 (≈ 210 µM)	14	13	50 (≈ 105 µM)	24	12.5 (≈ 26.2 µM)	12.5 (≈ 26.2 µM)	100 (≈ 210 µM)	17	21	19	16	17	MFC (Aspergillus niger [21]): 50 µg/mL (≈ 105 µM); MIC (Aspergillus niger [21]): 12.5 µg/mL (≈ 26.2 µM)
